Data as given in article PMC12304097 (Scientific Reports, 2025).

Assays:
NEP2 = settings: cited from earlier work
cGMP = settings: canine model of renin-angiotensin-aldosterone system; cited from earlier work
NEP = settings: cited from earlier work
[1] = target: T1, NEP (recombinant soluble extracellular domain) (Homo sapiens, UniProt P08473); test: Inhibition of NEP-mediated NP cleavage; format: biochemical; settings: inhibitor 50 µM, NEP 9.4 nM
[2] = target: T2, NEP2 (recombinant soluble extracellular domain) (Homo sapiens, UniProt Q495T6); test: Inhibition of NEP2-mediated NP cleavage; format: biochemical; settings: inhibitor 50 µM, NEP2 113 nM
T2 sequence (Q495T6 74-779): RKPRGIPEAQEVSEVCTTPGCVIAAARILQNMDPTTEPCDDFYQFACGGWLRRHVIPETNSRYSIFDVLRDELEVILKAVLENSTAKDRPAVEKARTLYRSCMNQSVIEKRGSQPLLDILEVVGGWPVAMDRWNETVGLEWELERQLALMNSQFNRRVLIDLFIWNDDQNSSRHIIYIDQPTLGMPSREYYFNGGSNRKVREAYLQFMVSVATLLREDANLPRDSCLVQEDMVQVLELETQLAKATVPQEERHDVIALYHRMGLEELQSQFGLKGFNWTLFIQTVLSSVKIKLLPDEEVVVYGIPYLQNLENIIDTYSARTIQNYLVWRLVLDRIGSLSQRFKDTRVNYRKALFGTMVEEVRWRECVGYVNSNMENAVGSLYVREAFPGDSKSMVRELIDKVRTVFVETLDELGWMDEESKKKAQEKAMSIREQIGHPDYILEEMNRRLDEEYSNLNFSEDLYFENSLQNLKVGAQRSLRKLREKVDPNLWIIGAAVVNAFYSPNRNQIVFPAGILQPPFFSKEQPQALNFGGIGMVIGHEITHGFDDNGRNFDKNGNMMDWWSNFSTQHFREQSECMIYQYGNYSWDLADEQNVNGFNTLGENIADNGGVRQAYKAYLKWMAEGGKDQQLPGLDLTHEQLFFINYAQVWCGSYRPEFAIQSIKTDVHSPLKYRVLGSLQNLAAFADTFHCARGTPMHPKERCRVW

[3] = target: T1, NEP (recombinant soluble extracellular domain); test: In vitro NP cleavage by NEP, read by intact-ring s-IA; format: in vitro ADME
Summary of the method: (§1)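 Ni-NTA-purified His-tagged soluble human ectodomains were used: NEP (aa 56–750, Expi293F) at 9.4 nM and NEP2 (aa 74–779, ExpiCHO-S) at 113 nM. Doses were activity-matched on a fluorogenic substrate. […] Reactions were stopped with EDTA buffer and read by Eu-chelate intact-ring ANP or BNP sandwich immunoassay, relative to enzyme-free sample.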

[4] = target: T2, NEP2 (recombinant soluble extracellular domain); test: In vitro NP cleavage by NEP2, read by intact-ring s-IA; format: in vitro ADME; settings: sentence says the same is true for NEP2
Summary of the method: as §1

[5] = peptide 1.45 µM, intact-ring s-IA, P < 0.005

T1 sequence (P08473 56-750): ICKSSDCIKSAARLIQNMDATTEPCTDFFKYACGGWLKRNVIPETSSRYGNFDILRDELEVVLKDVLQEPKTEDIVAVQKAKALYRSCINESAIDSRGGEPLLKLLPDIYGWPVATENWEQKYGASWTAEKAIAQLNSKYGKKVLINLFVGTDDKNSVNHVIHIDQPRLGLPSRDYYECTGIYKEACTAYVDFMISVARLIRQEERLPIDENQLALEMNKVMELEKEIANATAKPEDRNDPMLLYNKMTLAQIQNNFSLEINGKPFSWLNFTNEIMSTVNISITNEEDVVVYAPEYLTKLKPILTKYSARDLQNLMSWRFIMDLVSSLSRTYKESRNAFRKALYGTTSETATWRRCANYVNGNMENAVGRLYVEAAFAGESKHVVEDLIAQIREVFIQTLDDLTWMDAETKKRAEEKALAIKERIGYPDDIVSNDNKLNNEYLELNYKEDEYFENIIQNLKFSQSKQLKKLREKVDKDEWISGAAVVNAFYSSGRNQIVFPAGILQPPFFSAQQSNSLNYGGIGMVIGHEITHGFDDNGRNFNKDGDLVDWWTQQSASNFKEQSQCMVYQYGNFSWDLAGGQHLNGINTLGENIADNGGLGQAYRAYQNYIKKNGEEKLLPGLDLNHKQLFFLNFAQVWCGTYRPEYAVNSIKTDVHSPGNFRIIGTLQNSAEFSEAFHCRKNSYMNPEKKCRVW

## O=C(O)CNC(=O)C(CS)Cc1ccccc1 (centres unmarked) [thiorphan]
NEP2
  Affinity towards NEP2, fold lower than towards NEP: 30 times
  Inhibition of NEP2: less potently

## C[C@H](C[C@@H](Cc1ccc(-c2ccccc2)cc1)NC(=O)CCC(=O)O)C(=O)O [sacubitrilat]
cGMP
  Circulating cGMP levels: increased

## CC(C)C[C@H](NP(=O)(O)O[C@@H]1O[C@@H](C)[C@H](O)[C@@H](O)[C@H]1O)C(=O)N[C@@H](Cc1c[nH]c2ccccc12)C(=O)O [phosphoramidon]
NEP2
  Inhibition of NEP2: sensitive
NEP
  Inhibition of NEP: sensitive
[1]; BNP 1.45 µM, neo5 s-IA
  Effect of inhibitor on neo5-epitope formation during BNP proteolysis by NEP: inhibited
[1]; [5]
  Effect of inhibitor on ANP and BNP proteolysis by NEP: inhibited
[2]; BNP 1.45 µM, neo5 s-IA
  Effect of inhibitor on neo5-epitope formation during BNP proteolysis by NEP2: inhibited
[2]; [5]
  Effect of inhibitor on ANP and BNP proteolysis by NEP2: inhibited

## ANP: Synthetic ANP, 28 aa, aar 124–151 of UniProt P01160, Bachem
[3]
  Susceptibility to proteolysis by NEP relative to BNP: more susceptible to proteolysis
[4]
  Susceptibility to proteolysis by NEP2 relative to BNP: more susceptible to proteolysis
